# Data from ChEMBL document CHEMBL1135410, “Adenine nucleotide analogues locked in a Northern methanocarba conformation: enhanced stability and potency as P2Y(1) receptor agonists” (J Med Chem, 2002).
# The source made the active and inactive calls. The rule behind the calls is not given here.
# Tests used:
# [1] = molecular target: T1, P2Y purinoceptor 2 (Homo sapiens, UniProt P41231); experiment: (§1) Agonist activity by measuring inositol phosphate accumulation in 1321N1 human astrocytoma cells stably expressing human P2Y purinoceptor 2; type: functional
# In short: (§2)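 Inositol phosphate accumulation measured in 1321N1 human astrocytoma cells stably expressing human P2Y1, P2Y2, P2Y4 or P2Y11 receptor. Full concentration–effect curves, repeated in at least three separate experiments run in duplicate or triplicate. EC50 from four-parameter logistic fit. Relative efficacy (%) taken against a maximal effective concentration of UTP or UDP in the same experiment.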
# [2] = molecular target: P2Y purinoceptor 1 (Meleagris gallopavo, UniProt P49652); experiment: Activation of Purinoceptor P2Y1-mediated phospholipase C in turkey erythrocyte membranes; type: cell membranes
# In short: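 Turkey erythrocytes labelled 18–24 h at 37 °C with 2-[3H]myo-inositol in inositol-free DMEM. Total [3H]inositol phosphates separated by anion exchange. EC50 from four-parameter logistic fit, at least three experiments.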
# [3] = molecular target: T2, P2Y purinoceptor 1 (Homo sapiens, UniProt P47900); experiment: Accumulation of inositol phosphate in 1321N1 astrocytoma cells expressing human P2Y1 purinoceptor; type: cell-based; in short: as §2
# [4] = molecular target: T2, P2Y purinoceptor 1; experiment: Agonist activity by measuring inositol phosphate accumulation in 1321N1 human astrocytoma cells stably expressing human P2Y purinoceptor 1; No effect as either agonist or antagonist at 10 uM; type: functional; in short: as §2
# [5] = molecular target: P2Y purinoceptor 1 (Meleagris gallopavo) (UniProt P49652); experiment: Agonist activity by measuring Purinoceptor P2Y1-promoted phospholipase C activity in turkey erythrocyte membranes; type: functional, cell membranes
# In short: (§3)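 Turkey erythrocytes labelled 18–24 h at 37 °C with 2-[3H]myo-inositol in inositol-free DMEM. Ghosts (about 175 μg protein) incubated 5 min at 30 °C in pH 7.0 Hepes/KCl buffer with EGTA, CaCl2 and MgSO4, plus 1 μM GTPγS and the agonist. Total [3H]inositol phosphates separated by anion exchange. EC50 from four-parameter logistic fit, at least three experiments.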
# [6] = molecular target: T3, P2Y purinoceptor 11 (Homo sapiens) (UniProt Q96G91); experiment: Agonist activity by measuring inositol phosphate accumulation in 1321N1 human astrocytoma cells stably expressing human P2Y purinoceptor 11; No effect as either agonist or antagonist at 10 uM; type: functional; in short: as §2
# T3 sequence (whole entry): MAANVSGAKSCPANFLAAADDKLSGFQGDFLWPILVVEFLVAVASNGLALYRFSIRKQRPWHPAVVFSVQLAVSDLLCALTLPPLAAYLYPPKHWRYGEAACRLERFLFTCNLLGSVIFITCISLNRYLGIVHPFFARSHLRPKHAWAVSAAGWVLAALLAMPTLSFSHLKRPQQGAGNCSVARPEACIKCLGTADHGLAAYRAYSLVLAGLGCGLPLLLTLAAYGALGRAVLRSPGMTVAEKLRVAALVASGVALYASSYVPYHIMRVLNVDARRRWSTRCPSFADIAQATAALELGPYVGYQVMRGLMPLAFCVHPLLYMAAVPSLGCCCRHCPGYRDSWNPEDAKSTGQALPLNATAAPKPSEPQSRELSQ
# [7] = molecular target: T1, P2Y purinoceptor 2; experiment: Agonist activity by measuring inositol phosphate accumulation in 1321N1 human astrocytoma cells stably expressing human P2Y purinoceptor 2; No effect as either agonist or antagonist at 10 uM; type: functional
# [8] = molecular target: P2Y purinoceptor 4 (Homo sapiens) (UniProt P51582); experiment: Agonist activity by measuring inositol phosphate accumulation in 1321N1 human astrocytoma cells stably expressing human P2Y purinoceptor 4; No effect as either agonist or antagonist at 10 uM; type: functional; in short: as §2
# [9] = molecular target: P2Y purinoceptor 1 (Meleagris gallopavo) (UniProt P49652); experiment: Agonist activity by measuring Purinoceptor P2Y1-promoted phospholipase C activity in turkey erythrocyte membranes; No effect as either agonist or antagonist at 10 uM; type: functional, cell membranes; in short: as §3
# [10] = species: Rattus norvegicus; experiment: Hydrolysis rate of compound as substrate of purified recombinant rat Ecto-5'-nucleotidase; type: functional; set-up: scale not given: the % may be the effect or the level left
# In short: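 Purified baculovirus-expressed rat ecto-5′-nucleotidase (0.5 μg) incubated 10 min at 37 °C with 100 μM (final) substrate in Tris-buffered saline containing 0.4 mM MgCl2, pH 7.4. Reaction stopped with 5% TCA. Released inorganic phosphate measured by the Lanzetta method. Activity expressed relative to AMP (100%). Two experiments, each in duplicate.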
# [11] = molecular target: P2Y purinoceptor 1 (Meleagris gallopavo) (UniProt P49652); experiment: Agonist activity by measuring Purinoceptor P2Y1-promoted phospholipase C activity in turkey erythrocyte membranes; NE means no effect.; type: functional, cell membranes; in short: as §3
# [12] = molecular target: T1, P2Y purinoceptor 2; experiment: Agonist activity by measuring inositol phosphate accumulation in 1321N1 human astrocytoma cells stably expressing human P2Y purinoceptor 2r; No effect as either agonist or antagonist at 10 uM; type: functional; in short: as §2
# [13] = molecular target: T4, Ectonucleoside triphosphate diphosphohydrolase 1 (Rattus norvegicus) (UniProt P97687); experiment: Hydrolysis rate as substrate of rat Ectonucleoside triphosphate diphosphohydrolase 1 (NTPDase 1) (Ecto-apyrase); set-up: scale not given: the % may be the effect or the level left
# T4 sequence (whole entry): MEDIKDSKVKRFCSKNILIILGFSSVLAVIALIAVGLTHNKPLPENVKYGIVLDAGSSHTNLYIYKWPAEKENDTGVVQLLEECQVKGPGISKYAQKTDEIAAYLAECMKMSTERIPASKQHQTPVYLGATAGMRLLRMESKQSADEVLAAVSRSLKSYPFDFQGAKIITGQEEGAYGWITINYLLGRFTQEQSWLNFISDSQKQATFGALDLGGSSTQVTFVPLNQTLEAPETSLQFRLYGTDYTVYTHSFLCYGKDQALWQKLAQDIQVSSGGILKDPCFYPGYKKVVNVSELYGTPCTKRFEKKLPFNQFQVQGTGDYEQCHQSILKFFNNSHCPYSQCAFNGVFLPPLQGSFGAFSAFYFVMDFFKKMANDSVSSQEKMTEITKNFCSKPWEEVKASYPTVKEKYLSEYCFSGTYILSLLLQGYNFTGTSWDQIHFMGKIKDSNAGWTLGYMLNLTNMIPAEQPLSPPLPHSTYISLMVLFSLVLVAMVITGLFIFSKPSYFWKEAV
# In short: (§4)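 Intact CHO cells stably expressing rat NTPDase1 or NTPDase2, seeded 24 h before assay. Incubated at 37 °C in Hepes-buffered saline, pH 7.4, with nucleotide substrate. Supernatant aliquots taken over time and analysed by HPLC at 260 nm. Rate expressed relative to ATP (100%). Nontransfected CHO cells served as control. Two experiments, each in duplicate.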
# [14] = molecular target: T5, Ectonucleoside triphosphate diphosphohydrolase 2 (Rattus norvegicus) (UniProt O35795); experiment: Hydrolysis rate as substrate of rat Ectonucleoside triphosphate diphosphohydrolase 2 (NTPDase 2) (Ecto-apyrase); set-up: scale not given: the % may be the effect or the level left; in short: as §4
# T5 sequence (whole entry): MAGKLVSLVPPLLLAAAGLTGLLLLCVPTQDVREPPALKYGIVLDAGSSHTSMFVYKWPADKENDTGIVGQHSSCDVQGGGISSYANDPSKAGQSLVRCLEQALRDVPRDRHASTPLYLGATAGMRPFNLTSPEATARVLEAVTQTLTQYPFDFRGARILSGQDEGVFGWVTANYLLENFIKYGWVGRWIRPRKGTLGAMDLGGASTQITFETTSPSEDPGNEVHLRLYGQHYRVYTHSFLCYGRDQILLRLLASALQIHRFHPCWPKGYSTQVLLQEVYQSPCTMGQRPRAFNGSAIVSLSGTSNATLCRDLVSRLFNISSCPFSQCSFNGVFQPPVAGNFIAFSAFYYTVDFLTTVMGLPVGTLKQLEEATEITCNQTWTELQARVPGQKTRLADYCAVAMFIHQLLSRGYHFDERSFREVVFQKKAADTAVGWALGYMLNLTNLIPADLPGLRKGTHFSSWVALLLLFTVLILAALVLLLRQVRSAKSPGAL
# [15] = molecular target: T1, P2Y purinoceptor 2; experiment: as §1; type: functional; in short: as §2; remark: listed apart in the source
# [16] = molecular target: P2Y purinoceptor 4 (Homo sapiens) (UniProt P51582); experiment: Agonist activity by measuring the agonist potencies of the corresponding ribose- containing nucleotides, for the receptor subtype human P2Y purinoceptor 4; No effect as either agonist or antagonist at 10 uM; type: functional; in short: as §2
# [17] = molecular target: T3, P2Y purinoceptor 11 (Homo sapiens); experiment: Agonist activity by measuring inositol phosphate accumulation in 1321N1 human astrocytoma cells stably expressing human P2Y purinoceptor 11; type: functional; in short: as §2
# [18] = molecular target: P2Y purinoceptor 4 (Homo sapiens) (UniProt P51582); experiment: Agonist activity by measuring inositol phosphate accumulation in 1321N1 human astrocytoma cells stably expressing human P2Y purinoceptor 4; type: functional; in short: as §2
# Sequence of P2Y purinoceptor 1 (Meleagris gallopavo, UniProt P49652) (P49652 whole entry): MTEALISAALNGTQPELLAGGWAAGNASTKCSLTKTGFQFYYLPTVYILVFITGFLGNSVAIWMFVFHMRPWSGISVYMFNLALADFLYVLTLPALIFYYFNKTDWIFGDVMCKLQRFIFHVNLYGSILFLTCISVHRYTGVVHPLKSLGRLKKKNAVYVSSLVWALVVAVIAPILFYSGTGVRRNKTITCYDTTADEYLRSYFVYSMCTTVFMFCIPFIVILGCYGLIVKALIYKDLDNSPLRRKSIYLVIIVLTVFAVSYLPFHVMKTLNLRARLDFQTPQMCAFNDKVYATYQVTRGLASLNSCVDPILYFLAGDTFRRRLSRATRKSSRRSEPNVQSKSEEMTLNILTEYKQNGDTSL
# Sequence of P2Y purinoceptor 1 (Meleagris gallopavo) (P49652 whole entry): as above
# Sequence of P2Y purinoceptor 4 (Homo sapiens) (P51582 whole entry): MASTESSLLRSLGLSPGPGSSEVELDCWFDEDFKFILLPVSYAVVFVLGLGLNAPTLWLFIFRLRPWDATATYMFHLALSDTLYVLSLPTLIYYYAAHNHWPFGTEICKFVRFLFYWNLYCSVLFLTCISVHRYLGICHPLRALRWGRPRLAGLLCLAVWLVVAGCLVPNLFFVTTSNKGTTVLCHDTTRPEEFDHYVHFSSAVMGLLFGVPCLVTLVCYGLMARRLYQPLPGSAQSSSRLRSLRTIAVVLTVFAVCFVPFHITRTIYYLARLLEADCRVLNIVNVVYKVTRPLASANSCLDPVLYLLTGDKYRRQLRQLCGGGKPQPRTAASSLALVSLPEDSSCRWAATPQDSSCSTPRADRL
# T1 sequence (P41231 whole entry): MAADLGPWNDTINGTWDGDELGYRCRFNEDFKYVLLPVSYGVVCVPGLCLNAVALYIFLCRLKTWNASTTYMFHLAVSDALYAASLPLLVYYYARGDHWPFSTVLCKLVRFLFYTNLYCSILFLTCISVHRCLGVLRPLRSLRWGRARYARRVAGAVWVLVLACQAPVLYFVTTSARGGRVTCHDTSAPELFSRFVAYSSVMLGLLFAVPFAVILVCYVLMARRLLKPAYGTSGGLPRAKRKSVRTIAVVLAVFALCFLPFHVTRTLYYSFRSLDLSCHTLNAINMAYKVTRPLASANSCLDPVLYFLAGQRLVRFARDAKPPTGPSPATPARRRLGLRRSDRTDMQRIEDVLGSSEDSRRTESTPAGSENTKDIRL
# T2 sequence (P47900 whole entry): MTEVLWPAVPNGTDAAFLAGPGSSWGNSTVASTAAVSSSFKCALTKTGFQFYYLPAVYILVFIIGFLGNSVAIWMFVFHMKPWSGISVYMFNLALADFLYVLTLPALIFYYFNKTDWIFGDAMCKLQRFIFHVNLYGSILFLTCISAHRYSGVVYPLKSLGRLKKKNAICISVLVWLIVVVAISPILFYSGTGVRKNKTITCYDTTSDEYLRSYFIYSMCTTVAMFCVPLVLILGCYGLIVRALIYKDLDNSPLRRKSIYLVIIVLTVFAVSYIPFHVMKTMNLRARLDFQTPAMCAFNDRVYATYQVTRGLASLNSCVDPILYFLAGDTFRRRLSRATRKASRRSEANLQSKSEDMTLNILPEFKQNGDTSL
compound,measurement,setting,value
CNc1nc(Cl)nc2c1ncn2C1C(O)C(O)[C@@]2(COP(=O)(O)OP(=O)(O)OP(=O)(O)O)C[C@@H]12 (stereo partly specified),EC50,[1],8400 nM
same,EC50,[2],6 nM
same,EC50,[3],9 nM
CSc1nc(N)c2ncn([C@@H]3O[C@H](COP(=O)(O)O)[C@@H](O)[C@H]3O)c2n1,NE,[4],inactive
same,% of maximal effect,[5],15%
same,NE,[6],inactive
Nc1nc(Cl)nc2c1ncn2[C@@H]1O[C@H](COP(=O)(O)OP(=O)(O)OP(=O)(O)O)[C@@H](O)[C@H]1O,EC50,[1],2300 nM
same,EC50,[2],720 nM
same,EC50,[3],770 nM
C[S+]([O-])c1nc(N)c2ncn([C@H]3[C@H](O)[C@H](O)[C@@]4(COP(=O)(O)O)C[C@H]34)c2n1 (stereo partly specified),EC50,[2],36.6 nM
Nc1ncnc2c1ncn2C1C(O)C(O)[C@@]2(COP(=O)(O)OP(=O)(O)CP(=O)(O)O)C[C@H]12 (stereo partly specified),EC50,[2],11300 nM
same,EC50,[3],158 nM
same,NE,[7],inactive
same,NE,[8],inactive
Nc1ncnc2c1ncn2[C@@H]1O[C@H](COP(=O)(O)OP(=O)(O)CP(=O)(O)O)[C@@H](O)[C@H]1O,NE,[4],inactive
same,NE,[7],inactive
same,NE,[9],inactive
Nc1ncnc2c1ncn2[C@@]12C[C@@H]1[C@H](COP(=O)(O)O)[C@H](O)[C@@H]2O,Activity,[10],0%
CSc1nc(N)c2ncn(C3C(O)C(O)[C@@]4(COP(=O)(O)OP(=O)(O)OP(=O)(O)O)C[C@@H]34)c2n1 (stereo partly specified),EC50,[2],3.7 nM
same,EC50,[3],23 nM
Nc1ncnc2c1ncn2[C@H]1[C@H](O)[C@H](O)[C@@]2(COP(=O)(O)O)C[C@H]12,NE,[11],inactive
same,Activity,[10],0.14%
CNC(=O)[C@@]12C[C@@H]1[C@@H](n1cnc3c(NC)nc(Cl)nc31)[C@H](O)[C@@H]2O,NE,[9],inactive
CSc1nc(N)c2ncn([C@@H]3O[C@H](COP(=O)(O)OP(=O)(O)O)[C@@H](O)[C@H]3O)c2n1,NE,[12],inactive
same,NE,[8],inactive
same,NE,[6],inactive
Nc1ncnc2c1ncn2[C@@H]1O[C@H](COP(=O)(O)OP(=O)(O)OP(=O)(O)O)[C@@H](O)[C@H]1O [ADENOSINE TRIPHOSPHATE],EC50,[1],85 nM
same,Activity,[13],100%
same,NE,[8],inactive
same,Activity,[14],100%
Nc1ncnc2c1ncn2C12CC1C(COP(=O)(O)OP(=O)(O)OP(=O)(O)O)C(O)C2O (stereo unspecified),Activity,[13],57%
same,Activity,[14],34%
CSc1nc(N)c2ncn([C@H]3[C@H](O)[C@H](O)[C@@]4(COP(=O)(O)OP(=O)(O)O)C[C@@H]34)c2n1,EC50,[2],0.88 nM
same,EC50,[3],0.4 nM
same,% of maximal effect,[15],54%
same,NE,[16],inactive
same,NE,[6],inactive
Nc1nc(Cl)nc2c1ncn2[C@@H]1O[C@H](COP(=O)(O)O)[C@@H](O)[C@H]1O,NE,[4],inactive
same,NE,[9],inactive
Nc1ncnc2c1ncn2C1C(O)C(O)C2(COP(=O)(O)OP(=O)(O)OP(=O)(O)O)CC12 (stereo unspecified),EC50,[1],91 nM
same,EC50,[2],14 nM
same,% of maximal effect,[17],35%
same,Activity,[13],52%
same,% of maximal effect,[18],32%
same,Activity,[14],4%
CSc1nc(N)c2ncn([C@H]3[C@H](O)[C@H](O)[C@@]4(COP(=O)(O)O)C[C@@H]34)c2n1,EC50,[2],1190 nM
same,EC50,[3],590 nM
same,NE,[6],inactive
CNc1ncnc2c1ncn2C1C(O)C(O)[C@@]2(COP(=O)(O)OP(=O)(O)OP(=O)(O)O)C[C@@H]12 (stereo partly specified),EC50,[1],197 nM
same,EC50,[2],92 nM
same,EC50,[3],33 nM
Nc1nc(Cl)nc2c1ncn2C1C(O)C(O)[C@@]2(COP(=O)(O)OP(=O)(O)OP(=O)(O)O)C[C@@H]12 (stereo partly specified),EC50,[1],1900 nM
same,EC50,[2],3 nM
same,EC50,[3],7 nM
C[S+]([O-])c1nc(N)c2ncn(C3O[C@H](COP(=O)(O)O)[C@@H](O)[C@H]3O)c2n1 (stereo partly specified),NE,[4],inactive
same,NE,[9],inactive
Nc1ncnc2c1ncn2[C@@H]1O[C@H](COP(=O)(O)O)[C@@H](O)[C@H]1O,Activity,[10],100%
same,NE,[9],inactive
CSc1nc(N)c2ncn([C@@H]3O[C@H](COP(=O)(O)OP(=O)(O)OP(=O)(O)O)[C@@H](O)[C@H]3O)c2n1,EC50,[3],34 nM
Nc1nc(Cl)nc2c1ncn2[C@H]1[C@H](O)[C@H](O)[C@@]2(COP(=O)(O)O)C[C@@H]12,EC50,[2],3900 nM
same,EC50,[3],1890 nM
